Experimental data reported in ChEMBL document CHEMBL4382253, “Isolation and Characterization of Anaephenes A-C, Alkylphenols from a Filamentous Cyanobacterium ( Hormoscilla sp., Oscillatoriales)” (J Nat Prod, 2018).
Values after ≈ are worked out from the molar mass of the structure shown.

Experiments:
Pseudomonas aeruginosa = assay: Antibacterial activity against Pseudomonas aeruginosa PAO1 ATCC BAA-47 measured after overnight incubation; assay type: functional
In short: (§1)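 Strain precultured overnight in LB broth at 37 °C, then diluted 10^6-fold in fresh medium. 2-fold serial broth microdilution in 96-well plates from 100 μM top concentration, DMSO or water negative control. Triplicate wells. MIC taken as the lowest concentration showing no turbidity.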

[1] = tested on: Mycobacterium tuberculosis; assay: Antibacterial activity against Mycobacterium tuberculosis H37Ra ATCC 25177 measured after 1 week; assay type: functional; conditions: H37Ra ATCC 25177, 168 h
In short: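 M. tuberculosis H37Ra grown two weeks in Middlebrook 7H9, diluted to OD600 0.01; broth microdilution in 96-well plates, compounds given at 2-fold final concentration in first column then serially diluted 2-fold; DMSO or H2O negative control, streptomycin positive control; triplicates; incubated one week at 37 °C.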

Staphylococcus aureus = assay: Antibacterial activity against Staphylococcus aureus ATCC 25923 Seattle 1945 measured after overnight incubation; assay type: functional; in short: as §1
HCT-116 = assay: Cytotoxicity against human HCT116 cells after 48 hrs by MTT assay; assay type: functional, cell-based; conditions: HCT-116, 48 h
In short: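 Cells kept in DMEM with 10% FBS and 1% antibiotic-antimycotic at 37 °C, 5% CO2. Seeded at 10,000 cells/well, treated after 24 h with a range of concentrations or DMSO. Viability read by MTT after 48 h.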

Bacillus cereus = assay: Antibacterial activity against Bacillus cereus ATCC 10987 NRS 248 measured after overnight incubation; assay type: functional
In short: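 B. cereus grown overnight in LB broth at 30 °C, diluted 10^6-fold in fresh medium. 2-fold serial broth microdilution in 96-well plates starting at 100 μM, DMSO or water as negative control. Triplicates. MIC is the lowest concentration with no visible turbidity.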

Saccharomyces cerevisiae = assay: Antifungal activity against Saccharomyces cerevisiae BY4741 measured after overnight incubation by spectrometric method; assay type: functional
In short: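 Yeast grown overnight in YPD at 30 °C. Cell density set by A660, final 10 × 10^5 cells/mL. 2-fold serial dilution in YPD from 100 μM, DMSO negative control, nystatin positive control starting at 25 μM. Triplicates, overnight incubation.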

Compound	MIC (Pseudomonas aeruginosa) [µg/mL]	MIC [1] [µg/mL]	MIC (Staphylococcus aureus) [µg/mL]	IC50 (HCT-116) [µM]	MIC (Bacillus cereus) [µg/mL]	MIC (Saccharomyces cerevisiae) [µg/mL]
CN[C@@H]1[C@H](O[C@H]2[C@H](O[C@H]3[C@H](O)[C@@H](O)[C@H](N=C(N)N)[C@@H](O)[C@@H]3N=C(N)N)O[C@@H](C)[C@]2(O)C=O)O[C@@H](CO)[C@H](O)[C@H]1O [STREPTOMYCIN]	6.2 (≈ 10.7 µM)	3.1 (≈ 5.33 µM)	–	–	–	–
O=C(N[C@H](CO)[C@H](O)c1ccc([N+](=O)[O-])cc1)C(Cl)Cl [CHLORAMPHENICOL]	–	–	4 (≈ 12.4 µM)	–	–	–
C#CCCC/C=C/CCCCc1cccc(O)c1	> 24	> 24	6.1 (≈ 25.2 µM)	71	6.1 (≈ 25.2 µM)	> 24
NYSTATIN	–	–	–	–	–	23
O=C(O)c1cn(C2CC2)c2cc(N3CCNCC3)c(F)cc2c1=O [CIPROFLOXACIN]	–	–	–	–	0.03 (≈ 0.0905 µM)	–
CCC/C=C/C=C/CCc1cccc(O)c1	> 22	> 22	22 (≈ 102 µM)	> 100	22 (≈ 102 µM)	> 22
CCC/C=C/CCCCc1cccc(O)c1	> 22	> 22	22 (≈ 101 µM)	26	11 (≈ 50.4 µM)	> 22
